# From ChEMBL document CHEMBL2146382, “Cytotoxic and antineoplastic activity of timosaponin A-III for human colon cancer cells” (J Nat Prod, 2011)
# Active and inactive are the calls of the source. No cut-off for these calls is given here.
# How the values were obtained:
# [1] = test system: HCT-15; assay: Growth inhibition of human HCT15 cells; assay type: functional, cell-based
# Outline: (§1)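 SRB assay: cells at 5 × 10^4 cells/mL were exposed to a concentration series for 3 days, fixed with 10% TCA and stained with sulforhodamine B. Survival was expressed as % of solvent-treated control and IC50 taken by nonlinear regression of % survival versus concentration. Media held 10% heat-inactivated FBS plus antibiotics: RPMI (HCT-15, HCT 116, HT-29), RPMI with 25 mM HEPES (SW480, SW620), DMEM (MRC-5, Hs68). Cultures were kept at 37 C, 5% CO2.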
# [2] = test system: HCT-15; assay: Cell cycle arrest in human HCT15 cells assessed as accumulation at S phase at 20 uM after 24 hrs using propidium-iodide staining by flow-cytometry (reference value: 34.1 %); assay type: functional
# [3] = Growth inhibition of human […] cells; assay type: cell-based; outline: as §1
# [4] = test system: Hs68; assay: Growth inhibition of human HS68 cells; assay type: cell-based; outline: as §1
# [5] = test system: HT-29; assay: Growth inhibition of human HT-29 cells; assay type: functional, cell-based; outline: as §1
# [6] = test system: HCT-15; assay: Cell cycle arrest in human HCT15 cells assessed as accumulation at G2/M phase at 10 uM after 24 hrs using propidium-iodide staining by flow-cytometry (reference value: 22.4 %); assay type: functional
# [7] = test system: HCT-15; assay: Cell cycle arrest in human HCT15 cells assessed as change in PCNA level at 5 to 20 uM after 12 to 24 hrs by Western blot analysis
# [8] = test system: HCT-15; assay: Antineoplastic activity against human HCT15 cells xenografted nude in BALB/c mouse assessed as inhibition of rate of tumor size at 2 mg/kg, ip 3 times a week for 4 weeks relative to control; assay type: functional; details: HCT-15, ip, 672 h, route intraperitoneal
# Outline: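 HCT-15 cells (2 × 10^6 in 200 μL medium) implanted subcutaneously in flanks of BALB/c-nu (nu/nu) mice; dosing began at ca. 80 mm3 tumours; groups of five, randomized. 2 or 5 mg/kg given ip three times weekly in ethanol–cremophor–H2O (0.5:0.5:99), vehicle controls; caliper volume (3.14·L·W·H/6) three times weekly for 30 days; Ki-67 immunohistochemistry on tumour sections (1:250, 4 °C overnight, DAB, hematoxylin counterstain).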
# [9] = test system: HCT-15; assay: Cell cycle arrest in human HCT15 cells assessed as accumulation at sub-G1 phase at 10 uM after 12 hrs using propidium-iodide staining by flow-cytometry (reference value: 5.2 %); assay type: functional
# [10] = test system: HCT-15; assay: Cell cycle arrest in human HCT15 cells assessed as increase in cyclin E expression at 5 to 20 uM after 12 to 24 hrs by Western blot analysis; assay type: functional, cell-based
# Outline: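 HCT-15 cells in RPMI/10% FBS exposed to test compound at various concentrations; lysates quantified by BCA, 30–50 μg protein run on 10% SDS-PAGE, transferred to PVDF, blocked 1 h in 5% milk/PBST, primary antibodies overnight at 4 °C, HRP anti-mouse IgG 1:1500 for 3 h at room temperature, ECL detection.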
# [11] = test system: HCT-15; assay: Induction of apoptosis in human HCT15 cells assessed as suppression of procaspase-9 expression at 5 to 20 uM after 12 to 24 hrs by Western blot analysis; assay type: functional, cell-based
# Outline: (§2)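 HCT-15 cells (RPMI, 10% heat-inactivated FBS, antibiotics-antimycotics, 37 C, 5% CO2) exposed to compound. Cells lysed, protein measured by BCA, 30-50 μg per lane resolved on 10% SDS-PAGE and electroblotted to PVDF. Membranes blocked 1 h in 5% nonfat milk/PBST, probed with primary antibodies overnight at 4 C, then HRP anti-mouse IgG 1:1500 for 3 h at room temperature. Detection by ECL; β-actin antibody available.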
# [12] = test system: HCT-15; assay: Cell cycle arrest in human HCT15 cells assessed as accumulation at sub-G1 phase at 10 uM after 24 hrs using propidium-iodide staining by flow-cytometry (reference value: 6.5 %); assay type: functional
# [13] = test system: HCT-15; assay: Induction of apoptosis in human HCT15 cells assessed as suppression of Bcl-xL expression at 5 to 20 uM after 24 hrs by Western blot analysis; assay type: functional, cell-based; outline: as §2
# [14] = test system: SW-620; assay: Growth inhibition of human SW620 cells; assay type: functional, cell-based; outline: as §1
compound,measurement,setting,value
C[C@H]1CC[C@@]2(OC1)O[C@H]1C[C@H]3[C@@H]4CC[C@@H]5C[C@@H](O[C@@H]6O[C@H](CO)[C@H](O)[C@H](O)[C@H]6O[C@@H]6O[C@H](CO)[C@@H](O)[C@H](O)[C@H]6O)CC[C@]5(C)[C@H]4CC[C@]3(C)[C@H]1[C@@H]2C [TIMOSAPONIN AIII],IC50,[1],6.1 µM
same,Activity,[2],17%
same,IC50,[3],> 50 µM
same,IC50,[4],> 50 µM
same,IC50,[5],10.3 µM
same,Activity,[6],30.4%
same,Activity,[7],inactive
same,inhibition in vivo at 2 mg/kg,[8],8.3%
same,Activity,[9],14.2%
same,Activity,[10],Active
same,Activity,[11],Active
same,Activity,[12],6.4%
same,Activity,[13],Active
same,IC50,[14],11.1 µM
